High-throughput results deposited in PubChem BioAssay by several laboratories.
APOBEC3G inh = APOBEC3G (human) deaminase inhibition; Q9HC16; recombinant A3G, ssDNA deamination FAM/TAMRA fluorescence; 330,000 compounds, 0.28% hits; inhibition, % at 20 µM;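 active means inhibition of at least 40% at 20 µM, with no more than 30% in the related APOBEC3A deaminase screen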;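 further: plate controls were DMSO wells with A3G for no effect and wells lacking A3G enzyme for full effect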
Target sequence (Q9HC16 whole entry, looked up): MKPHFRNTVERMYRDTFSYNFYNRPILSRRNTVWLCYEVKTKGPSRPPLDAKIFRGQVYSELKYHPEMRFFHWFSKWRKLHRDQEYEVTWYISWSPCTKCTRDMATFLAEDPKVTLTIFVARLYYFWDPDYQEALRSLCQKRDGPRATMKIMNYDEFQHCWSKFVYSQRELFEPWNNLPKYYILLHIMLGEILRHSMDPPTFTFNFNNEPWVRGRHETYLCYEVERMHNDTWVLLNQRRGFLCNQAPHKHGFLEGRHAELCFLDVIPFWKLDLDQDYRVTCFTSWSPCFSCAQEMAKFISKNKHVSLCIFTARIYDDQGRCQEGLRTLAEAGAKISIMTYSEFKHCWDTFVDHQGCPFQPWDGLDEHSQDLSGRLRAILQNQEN
PolyA inh = yeast polyadenylation inhibition. S. cerevisiae SKY197-pL101 polyadenylation reporter, beta-gal luminescence; efflux-impaired pdr1/pdr3 knockout yeast; score 100 = 6 SD above DMSO. activity score, % at 12 µM. 300,000 compounds, 0.02% hits. AID 1875;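 active means lowest replicate activity score at least 50, where 100 means six control SD above control mean; inconclusive means lowest score under 50 but half or more replicates reach 50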;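 further: yeast exposed to compound for 9 h at 30 °C; higher score means more reporter readthrough which indicates perturbed polyadenylation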
AHR activator = human AHR activation; AHR-responsive luciferase reporter cells, luminescence; activation, % at 5 µM; 320,000 compounds, 2.5% hits; AID 2796; in the data active means activation above about 47%;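 further: 0% = vehicle wells and 100% = reference agonist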
Arr AP2 block = inhibitors of human beta-arrestin and AP2 interaction | FITC-arrestin peptide / GST-AP2 beads, flow cytometry; AP2 beta2 appendage carries R879A mutation | inhibition, % at 10 µM | 340,000 compounds, 0.31% hits | AID 504490;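 active means inhibition above a set limit, near 3 SD of compounds lacking own fluorescence, cut at about 54% in these data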;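 further: plate controls were DMSO wells for no effect and 5 µM unlabelled arrestin peptide for full effect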
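Material – GST-tagged AP2 beta2-adaptin appendage (R879A) on 4 µm glutathione beads · Probe or stimulus – fluorescein-tagged arrestin peptide at 50 nM final · Timing – 12 min plus 1 h, RT · Detection – bead flow cytometry, FITC channel · Read-out basis – inhibition as reduced fluorescein signal on beads, percent · Medium – PBS plus Tween 20 (0.05%) and BSA (0.1%)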
APOBEC3A inh = blocks human APOBEC3A ssDNA deamination | P31941 | recombinant A3A, FAM/TAMRA ssDNA deamination fluorescence | inhibition, % at 20 µM | 330,000 compounds, 0.41% hits | AID 493011;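 active means at least 40% inhibition at 20 µM here, with at most 30% in a related deaminase screen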;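 further: plate controls were A3A with DMSO for no effect and wells lacking A3A enzyme for full effect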
Target sequence (P31941 whole entry, looked up): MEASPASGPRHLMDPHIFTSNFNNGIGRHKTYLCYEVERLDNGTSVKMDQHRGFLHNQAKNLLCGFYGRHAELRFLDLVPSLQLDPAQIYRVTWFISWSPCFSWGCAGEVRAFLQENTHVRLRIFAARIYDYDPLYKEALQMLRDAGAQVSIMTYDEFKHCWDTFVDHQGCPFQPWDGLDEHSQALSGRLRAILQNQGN
UCH37 DUB inh = human UCH37 deubiquitinating enzyme inhibition. purified proteasome/UCH37, Ub-AMC cleavage fluorescence. inhibition, % (concentration not given with the values). 330,000 compounds, 0.33% hits. AID 588478;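 active means mean inhibition over replicate wells above about 20%, limit read from the data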;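 further: 0% = compound-free wells with enzyme and 100% = wells lacking proteasome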
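Material: Human UCH37 enzyme supplied as purified proteasome complex | Schedule: 30 min preincubation with enzyme, 25 min cleavage at room temperature | Detection: AMC fluorescence 355/460 nm | Measure: % inhibition of Ub-AMC cleavage fluorescence | Controls: Wells without proteasome as full block, compound-free enzyme plus substrate as uninhibited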
* marks the source's active call; other numbers are inactive results; u = inconclusive; x = not tested or not shown. In the library only some 3.4% were active in any assay of this set; here they are far more common.

SMILES	APOBEC3G inh	PolyA inh	AHR activator	Arr AP2 block	APOBEC3A inh	UCH37 DUB inh
Cc1nn(-c2ccccc2)c(C)c1/C=N/n1c(-c2ccccc2Br)n[nH]c1=S	2.2	-0.8	50.5*	-20.9	-2.4	x
Cc1cc2c(NC(=O)Nc3ccc(C(F)(F)F)cc3)cccc2nn1	-6.9	-2.4	54.7*	2.8	-0.5	2.8
O=S(=O)(NCC(c1cccnc1)N1CCN(c2ccc(F)cc2)CC1)c1cc(F)ccc1F (configuration not stated)	-5.5	7.9	1.5	-5.9	-0.6	4.2
CC1(CCc2ccccc2)NC(=S)N(c2ccccc2)N1 (configuration not stated)	x	6.4	1.9	19.2	x	-0.8
Cc1ccc(C(=O)N/N=C\c2cc3c(cc2Br)OCO3)s1	-7.4	10.4	47.4*	-11.9	-0.8	x
O=C(CCc1ccccc1)NN=Cc1cccc(O)c1	x	x	x	x	x	2.5
FC(F)(F)c1cccc(NC(=S)Nc2cccc(NC(=S)Nc3cccc(C(F)(F)F)c3)n2)c1	-1.6	-6.9	65.6*	13.4	-3.4	2.9
CCOC(=O)C1=C(C)N=c2sc(=Cc3cccc([N+](=O)[O-])c3O)c(=O)n2C1c1ccccc1 (configuration not stated)	x	x	x	x	x	12.7
Cc1c(C(=O)N2CCN(c3ncccn3)CC2)oc2c(Cl)cccc12	-14.2	3.2	-10.5	4.5	23.7	5.3
O=c1c2[nH]c3ccccc3c2nc2n1CCCS2	-7.1	-12.6	65.8*	30.1	-0.4	0.6
COc1cccc(N=Nc2ccc(O)c3ncccc23)c1	1.3	2.0	8.8	12.9	6.4	x
O=C(Nc1cc(Cl)ccc1-n1cncn1)c1ccco1	-8.0	3.3	31.5	-4.7	22.2	1.0
CC(C)(C)c1ccc(-c2n[nH]c(=S)n2/N=C/c2ccncc2)cc1	0.4	-5.1	74.5*	-7.4	1.1	x
COc1ccccc1-c1cc2nc(C)cc(C)n2n1	3.6	-17.4	49.3*	9.1	-1.9	-13.8
O=C(Nc1nccs1)C1Cc2ccccc2CN1S(=O)(=O)c1ccc(F)cc1 (configuration not stated)	-6.7	-9.9	64.4*	2.6	-0.3	0.6
CCn1cc(/C=C/c2cc[n+](C)cc2)c2ccccc21	x	4.9	1.8	-2.6	x	20.5*
CCCOc1cccc(C=NNC(=O)c2csc(C)c2C)c1	x	x	x	x	x	-0.4
O=C(C1CCN(S(=O)(=O)c2ccc(Cl)cc2)CC1)N1CCCC1	-2.6	0.7	-0.7	1.6	-1.6	2.7
CCOC(=O)c1c(-c2ccc(C)cc2)csc1N=C(C)C1=C(O)c2ccccc2C1=O	x	x	x	x	x	7.7
COCCNC(=O)CSc1nc2ccc(N3CCOCC3)cc2c(=O)n1CCc1ccccc1	2.3	1.0	73.0*	4.6	1.8	-49.7
CN(C)S(=O)(=O)Oc1cc(Cl)ccc1C(=O)Nc1ccc(F)cc1F	-4.4	-17.0	74.0*	-11.1	-2.1	2.9
O=C(O)CN1C(=O)C2C3C=CC(C3)C2C1=O (configuration not stated)	-6.0	43.6	-1.8	9.7	-2.4	6.4
COC(=O)c1[nH]c2ccc(C)cc2c1NC(=O)CCN1CCN(C2CCCCC2)CC1	-2.3	-3.7	x	x	-1.0	x
CC(C)(C)OC(=O)N1CC(O)CC1C(=O)OCC(=O)c1ccccc1 (configuration not stated)	0.1	2.4	2.1	13.0	2.5	0.3
CC(Cn1nc([N+](=O)[O-])cc1C)=NNC(=O)COc1ccccc1[N+](=O)[O-]	x	x	x	x	x	0.5
SMILES	APOBEC3G inh	PolyA inh	AHR activator	Arr AP2 block	APOBEC3A inh	UCH37 DUB inh
CCOC(=O)CNC(=O)N1CCc2ccc(NC(=O)c3ccccc3OC)cc2C1	-6.3	-8.0	36.7	12.2	-2.8	2.2
CN(C)S(=O)(=O)c1cc(NC(=O)CN2CCN(c3ccccc3)CC2)ccc1Cl	-1.8	23.7	1.7	15.8	1.4	4.7
c1ccc(CNc2nc3ccccc3n3cnnc23)nc1	6.3	-0.3	50.4*	21.8	0.5	6.8
O=C(CN1CCOCC1)n1c2ccccc2c2ccccc21	-4.0	5.2	17.8	26.0	-2.1	-0.1
Cc1nn(Cc2ccccc2Cl)c2sc(C(=O)NCCCn3ccnc3)cc12	1.1	-12.0	49.5*	-20.7	0.6	2.4
Cc1ccccc1NC(=O)CC1C(=O)Nc2ccccc2N1CC(=O)N(C)C1CCS(=O)(=O)C1 (configuration not stated)	-5.4	x	60.0*	-11.7	1.7	-2.3
CCOc1ccc(NC(=O)CC(C)=NNC(=O)c2cnccn2)cc1	x	x	x	x	x	0.4
CCCCCCSc1cc(-c2nc3cc(C)ccn3c2NCCCC)ccc1OC	8.7	-6.2	20.3	-4.2	0.7	x
Cc1cccc(C(=O)NN=Cc2ccc[nH]2)c1	x	x	x	x	x	7.1
CCN=c1scc(-c2ccc(F)cc2)n1N=Cc1ccccn1	x	x	x	x	x	0.6
COc1cc(NC(=O)c2ccccc2-c2ccccc2)cc(OC)c1	-4.2	-13.7	47.8*	2.0	-0.5	4.9
C/C(=N\NC(=O)c1sccc1-n1cccc1)c1cccs1	11.4	6.4	78.1*	-19.1	-1.5	x
O=C(NN1C(=O)c2cc(Br)ccc2NC1c1cc(Br)cc(Br)c1O)c1ccncc1 (configuration not stated)	-4.1	-3.6	56.1*	-21.3	-2.5	2.3
COC(=O)c1[nH]c2ccc(C)cc2c1NC(=O)CN1CCc2cc(OC)c(OC)cc2C1	2.9	1.9	3.6	35.7	36.7	-4.9
C=CCn1c(=N)n(CC(=O)c2ccc(Cl)cc2)c2ccccc21	-5.8	-0.9	78.8*	6.4	-3.9	4.1
COc1ccnc(CSC(N)=Nc2cccc(C(F)(F)F)c2)c1	x	5.1	55.4*	5.3	x	1.1
Cc1ccc(CNc2ccc(N3CCOCC3)cc2)cc1	-2.2	-3.2	13.9	3.3	-1.8	x
COc1ccccc1NC(=O)c1ccc(S(=O)(=O)N(C)C)cc1	1.3	20.5	9.9	6.8	3.5	3.9
C=CCOc1ccc(/C(O)=C2\C(=O)C(=O)N(CCN(C)C)C2c2cccs2)cc1 (configuration not stated)	-1.6	-9.7	0.3	29.1	0.1	23.9*
COc1ccc(Br)cc1C=NNC(=O)CNC(=O)C1COc2ccccc2O1 (configuration not stated)	x	x	x	x	x	-2.5
CCSc1ncc(/C=N/Nc2ccc(F)cc2)n1C	-3.8	-23.0	77.2*	-0.2	-2.1	x
Nc1nonc1C(=O)NN=Cc1cc2c(cc1[N+](=O)[O-])OCO2	x	x	x	x	x	2.4
COC(=O)NN=Cc1cc(C)n(-c2ccc(Br)cc2)c1C	x	x	x	x	x	4.5
COC(=O)c1c(NC(=O)c2nc3ccccc3s2)sc2c1CCN(C(C)=O)C2	-1.1	x	39.8	-2.0	1.0	-5.0
COC(=O)c1ccc(C=NNC(=O)CCSc2nc3ccccc3s2)cc1	x	x	x	x	x	4.8
CCN(C(=O)COC(=O)c1ccc([N+](=O)[O-])o1)C1CCCCC1	-6.7	x	0.3	-0.8	-2.8	20.8*
CC(=O)c1ccc(-c2ccc(/C=C(/Sc3n[nH]c(C)n3)C(=O)O)o2)cc1	-3.8	u	28.3	-4.6	1.0	20.9*
CC(=NNC(=O)c1ccco1)c1cccc(NC(=O)c2ccc(C)s2)c1	x	x	x	x	x	2.6
Oc1csc(Cc2nc(-c3ccc(Br)cc3)cs2)n1	-6.3	-11.0	78.3*	8.8	-1.1	-6.4
